Bioassay records (PubChem)
Sampled rows, rich in hits. Any-hit rate of the full collection: about 1.3%.
CASP6 VEID inh – inhibitors of human caspase-6 | P55212 | purified caspase-6, Z-VEID-R110 cleavage fluorescence | inhibition, % at 12.5 µM | 350,000 tested, 0.53% active;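 active means mean inhibition across replicates at least about 35%, with every replicate also reaching that limit, limit read from the data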;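 further: 0% = median of neutral control wells and 100% = no fluorescence left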
NSD2 HMT inh – NSD2 (human) methyltransferase inhibition | O96028 | NSD2 peptide methylation, AlphaScreen, 120 min | inhibition, % at 12.5 µM | 310,000 tested, 0.54% active; in the data active means inhibition above about 50%
UCH37 DUB inh – blocks the human deubiquitinase UCH37. 330,000 tested, 0.33% active. inhibition, % (no concentration beside the values). purified proteasome/UCH37, Ub-AMC cleavage fluorescence. AID 588478;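 active means mean inhibition over replicate wells above about 20%, limit read from the data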;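 further: 0% = compound-free wells with enzyme and 100% = wells lacking proteasome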
Target sequence (Q9Y5K5 whole entry, looked up): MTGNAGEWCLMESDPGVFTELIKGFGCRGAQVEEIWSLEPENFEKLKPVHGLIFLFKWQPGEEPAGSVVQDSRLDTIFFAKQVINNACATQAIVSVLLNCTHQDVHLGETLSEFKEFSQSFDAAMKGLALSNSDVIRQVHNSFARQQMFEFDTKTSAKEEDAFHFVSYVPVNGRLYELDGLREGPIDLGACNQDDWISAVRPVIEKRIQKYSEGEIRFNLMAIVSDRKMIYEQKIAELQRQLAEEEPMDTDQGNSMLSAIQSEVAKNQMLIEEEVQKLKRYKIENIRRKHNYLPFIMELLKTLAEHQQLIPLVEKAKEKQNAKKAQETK
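Signal – fluorescence, ex 355 nm, em 460 nm · System – Proteasome-bound UCH37 · Input – 0.15 nM proteasome as dispensed · Timing – 30 min preincubation with enzyme, 25 min cleavage at room temperature · Read-out basis – percent inhibition of cleavage signal versus uninhibited and no-proteasome wells · Medium – Tris-HCl pH 7.4 with ATP-MgCl2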
LEDGF integ inh – blocks HIV-1 LEDGF/p75-dependent DNA integration; AID 743269; inhibition, % at 3.7 µM; TR-FRET IN-LEDGF/p75 DNA integration, Eu/Cy5; 370,000 tested, 0.64% active;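 active means inhibition above the screen-wide mean plus 3 SD, cut at about 13% in these data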;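 further: signal is the Cy5 over europium emission ratio at 671 and 618 nm; 0% = plate median of compound wells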
TDP2 absorb – TDP2 (human) inhibition, absorbance primary screen; O95551; 370,000 tested, 0.34% active; AID 720702; inhibition, % at 12.8 µM; recombinant TDP2, T5PNP hydrolysis, p-nitrophenol absorbance 415 nm;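 active means inhibition above the mean of all tested compounds plus 3 SD, set per campaign, cut at about 25% in these data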;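 further: 0% = DMSO with enzyme and 100% = buffer with substrate but no TDP2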
Target sequence (O95551 whole entry, looked up): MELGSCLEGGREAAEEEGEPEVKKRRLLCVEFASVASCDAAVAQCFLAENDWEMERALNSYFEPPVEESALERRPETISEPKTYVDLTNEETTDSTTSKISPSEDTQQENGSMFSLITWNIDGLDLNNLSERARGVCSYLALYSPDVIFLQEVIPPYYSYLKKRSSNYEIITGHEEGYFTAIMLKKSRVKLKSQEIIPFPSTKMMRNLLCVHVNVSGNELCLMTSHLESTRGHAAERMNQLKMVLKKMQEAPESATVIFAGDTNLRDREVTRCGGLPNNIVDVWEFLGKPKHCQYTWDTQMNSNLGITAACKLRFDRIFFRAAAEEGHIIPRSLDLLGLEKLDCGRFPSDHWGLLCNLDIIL
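System: recombinant human TDP2 / Amount: 120 nM TDP2 per well / Also added: 5 mM T5PNP chromogenic substrate / Doses: 12.8 µM single point, 1% DMSO / Incubation: 2 h at 37 °C / Detection: p-Nitrophenol epi absorbance / Evaluation: % inhibition relative to enzyme-containing and enzyme-free wells / Repeats: singlicate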
IN multimer act – HIV-1 integrase multimerization activation, counter-screen; shares compounds with LEDGF integ inh; activation, % at 7.7 µM; TR-FRET HIV-1 integrase multimerization, biochemical; 2,000 tested, 17% active; in the data active means activation above about 8.9%
TRFRET interf – optically interferes with TR-FRET readout in LEDGF counter-screen. inhibition, % at 7.7 µM. AID 1053135. TR-FRET optical interference counterscreen, HIV-1 IN multimerization. 2,000 tested, under 10 active. shares compounds with LEDGF integ inh;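 active means inhibition above the mean over all tested compounds plus 3 SD, which no compound reached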;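 further: 0% = integrase with antibodies and DMSO and 100% = antibodies without integrase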
LEDGF integ conf – confirmation of HIV-1 LEDGF/p75-dependent integration inhibitors; TR-FRET LEDGF/p75-dependent HIV-1 integration, biochemical; shares compounds with LEDGF integ inh; 2,000 tested, 36% active; AID 1053136; inhibition, % at 3.7 µM; in the data active means inhibition above about 14%
* marks the source's active call; other numbers are inactive results; x = not tested or not shown.

SMILES | CASP6 VEID inh | NSD2 HMT inh | UCH37 DUB inh | LEDGF integ inh | TDP2 absorb | IN multimer act | TRFRET interf | LEDGF integ conf
CCOC(=O)N1CCN(C(=O)c2ccc3nc4ccc(Cl)cc4c(=O)n3c2)CC1 | x | -2 | -467 | 18* | -23 | 1 | -3 | 0
C/C=C(\C)CN1CCN(c2ccccc2)CC1 | x | 2 | 1 | 27* | 5 | 0 | -1 | 4
Cc1noc(C)c1C(=O)Nc1ccccc1-c1ccccc1 | x | 6 | 1 | 27* | 5 | 0 | 0 | 1
CSC1(SC2=NCCN2)SC2(NCCN2)S1 | -11 | 1 | x | 23* | 6 | 0 | 2 | -1
Cc1nn(-c2ccccc2)c(N2CCCC2)c1C=Nn1cnc2scc(-c3ccccc3)c2c1=O | x | x | -62 | x | x | x | x | x
Cc1ccc(-n2ccnc(SCC(=O)NCCc3ccccc3)c2=O)cc1F | -3 | -1 | -32 | 17* | -10 | 3 | -10 | -9
O=C(NN=Cc1cn(Cc2ccccc2)c2ccccc12)c1cccnc1 | x | x | 5 | x | x | x | x | x
COCCCNc1nc(SCc2ccccc2)nc2sc3c(c12)CCC3 | x | 11 | 0 | 14* | 5 | 2 | -10 | -2
Cc1cc(-c2csc(NC(=O)C3=COCCO3)n2)c(C)n1C | -2 | x | x | 43* | 18 | 7 | -37 | 47*
CCc1ccc(NC(=O)C2CC(=O)N=C(N)S2)cc1 (configuration not stated) | x | -2 | 4 | 1 | -9 | x | x | x
O=C(/C(=N/N=C/c1ccc(O)c(O)c1O)c1ccccc1)c1ccccc1 | 7 | 41 | x | 14* | -11 | 3 | -13 | 28*
O=C(c1ccccc1NS(=O)(=O)c1ccccc1[N+](=O)[O-])N1CCOCC1 | x | -2 | 2 | 1 | 1 | x | x | x
COc1ccc(C(=O)N2CCC(C(=O)c3ccc(F)cc3)CC2)cc1 | x | -2 | 4 | 80* | -12 | 0 | 1 | -4
COc1ccc(C=NNc2ccc(C(F)(F)F)cc2[N+](=O)[O-])cc1 | x | x | 2 | x | x | x | x | x
Cc1nn(-c2cccc(Cl)c2)c(Cl)c1C=NNC(=O)c1cccnc1 | x | x | 0 | x | x | x | x | x
CN(CCOC(=O)/C=C/c1ccco1)Cc1ccccc1 | -1 | 7 | 2 | 23* | 0 | 5 | -26 | 38*
O=C1CC(c2ccco2)CC(O)=C1C=Nc1cc(Cl)ccc1O (configuration not stated) | x | 18 | -3 | 34* | -15 | 5 | -19 | 16*
O=C(NN=Cc1cc2c(c([N+](=O)[O-])c1)OCO2)c1ccncc1 | x | x | 9 | x | x | x | x | x
CC(=O)Nc1ccc(C(=O)/C=C/c2ccco2)cc1 | x | 8 | 0 | 28* | -2 | 12* | -61 | 35*
COc1ccc(C=NNC(=O)CN(C2=NS(=O)(=O)c3ccccc32)c2ccccc2)cc1 | x | x | 4 | x | x | x | x | x
NS(=O)(=O)c1ccc(-c2ccc(/C=C3\C(=O)Nc4cc(Cl)ccc43)o2)cc1 | 2 | 1 | -5 | 1 | -9 | x | x | x
COc1ccc(C(=O)N(c2ccc(OC)cc2)S(=O)(=O)c2cccs2)cc1 | 2 | 0 | -2 | 24* | 0 | 0 | -2 | -2
CN(Cc1ccccc1)Cc1nc2c(c(=O)n(C)c(=O)n2C)n1CCc1ccccc1 | x | -3 | 5 | 23* | -3 | 0 | -1 | -1
CC1OC(Oc2c(-c3cc(O)c(O)c(O)c3)oc3cc(O)cc(O)c3c2=O)C(O)C(O)C1O (configuration not stated) | 21 | x | 11 | 39* | -7 | 41* | -146 | 53*
O=C1NC(c2cccc(Br)c2)=N/C1=C\c1ccco1 | 22 | 3 | 1 | 21* | 3 | 4 | -20 | 8
SMILES | CASP6 VEID inh | NSD2 HMT inh | UCH37 DUB inh | LEDGF integ inh | TDP2 absorb | IN multimer act | TRFRET interf | LEDGF integ conf
COc1ccccc1N(CC(=O)NC1CCCCC1C)S(=O)(=O)c1cccs1 (configuration not stated) | 1 | 0 | -1 | 34* | 6 | 0 | 0 | 6
O=C1/C(=C\c2ccco2)SC(=S)N1c1ccccc1 | x | 4 | 3 | 21* | 12 | 3 | -17 | 21*
CCOc1ccc(N2CC(C(=O)Nc3nnc(Cc4ccc(OC)cc4)s3)CC2=O)cc1 (configuration not stated) | 21 | 7 | 1 | 15* | -8 | 2 | -9 | 3
OCCOCCOc1ccc(-c2nn[nH]n2)cc1 | -4 | -1 | 1 | 17* | -12 | -1 | 4 | -8
COc1cccc(C2C(C#N)=C(N)Oc3cc(N)ccc32)c1OC (configuration not stated) | x | 5 | -12 | 15* | 11 | 3 | -9 | -9
N#Cc1c(N)[nH]c(C(=O)c2ccccc2)c1-c1ccccc1Br | 11 | x | x | 32* | 5 | 0 | 2 | -3
Cc1[nH]n(-c2ccccc2)c(=O)c1/C=N/NC(=O)c1cccc([N+](=O)[O-])c1 | x | -2 | x | -2 | -10 | x | x | x
O=Cc1ccc(/C=C2\c3ccccc3C(=O)N2c2ccccc2)o1 | 2 | x | x | 38* | 3 | 2 | -10 | 20*
COc1ccc(C=NNC(=O)c2cc(C)oc2C)cc1OC | x | x | 10 | x | x | x | x | x
CCOC(=O)c1c(C)c(C(=O)NC2CCCCCC2)c(C)n1C | x | 6 | -1 | 66* | 14 | -1 | 3 | 5
O=C(NN=Cc1ccccc1C(=O)O)C(=O)N1CCCCC1 | x | x | 4 | x | x | x | x | x
COC(=O)c1cc(S(=O)(=O)Nc2cccc(OC)c2)cn1C | 6 | x | 8 | 0 | 0 | x | x | x
COc1cc(/C=C(\NC(=O)c2ccccc2)C(=O)NCCO)c([N+](=O)[O-])cc1OC | x | -1 | 2 | 4 | -9 | x | x | x
COCCCC1CCN(C(=O)C2CCC(=O)N(CCCc3ccccc3)C2)CC1 (configuration not stated) | 2 | 0 | x | 20* | 4 | 2 | -6 | 2
CC(=O)c1ccc(OC2(C)CCN(Cc3ccc4c(c3)OCCO4)C2)cc1 (configuration not stated) | 0 | 9 | x | 15* | 3 | -3 | 17 | -5
C=CCSC1=N/C(=C\c2cc(OCC)c(OC(C)=O)c([N+](=O)[O-])c2)C(=O)S1 | x | 10 | 6 | 32* | -18 | 1 | -3 | 3
CSc1nncn1N=Cc1cc(Cl)ccc1F | x | x | 0 | x | x | x | x | x
O=C(O)C1CSC(c2ccncc2)N1 (configuration not stated) | x | x | 3 | x | x | x | x | x
Cn1c(CSCc2ccc(F)cc2)nnc1SCC(=O)Nc1nccs1 | x | -3 | 2 | 2 | -6 | x | x | x
Cc1ccc(/C=C2/CNC/C(=C/c3ccc(C)cc3)C2=O)cc1 | -2 | -2 | x | 92* | 4 | 3 | -11 | 7
O=S(=O)(NN=Cc1ccc(O)cc1O)c1cc(Cl)c(Cl)cc1Cl | 4 | 4 | x | -6 | 13 | x | x | x
COc1ccc(C2SCC(=O)N2c2ccc(OC)cc2)cc1 (configuration not stated) | 1 | 0 | 4 | 0 | -8 | x | x | x
